# Experimental data reported in ChEMBL document CHEMBL1138494, “Human glucagon receptor antagonists with thiazole cores. A novel series with superior pharmacokinetic properties” (J Med Chem, 2009).
# Activity calls are given as the source filed them. The rule behind the calls is not given here.
# Legend:
# [1] = Cmax in fasted Sprague-Dawley rat at 1.66mg/kg, iv and 3 mg/kg, po; type: ADME, organism-based; set-up: dose 3 mg/kg, route oral; details: in vivo
# Summary of the method: (§1)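 Rats were dosed intravenously and perorally in separate arms, and plasma concentration-time profiles were obtained. Half-life was taken from the iv arm. Clearance, oral bioavailability, Cmax and Tmax were derived from the profiles.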
# [2] = Half life in fasted Sprague-Dawley rat plasma at 1.66 mg/kg, iv by HTLC-MS/MS analysis; type: ADME, organism-based; set-up: dose 1.66 mg/kg, route intravenous; summary of the method: as §1
# Glucagon receptor [3] = biological target: T1, Glucagon receptor (Homo sapiens, UniProt P47871); test: Displacement of [125I]porcine glucagon from human recombinant glucagon receptor expressed in BHK cells by scintillation proximity assay; type: cell-based
# Homo sapiens [4] = species on record: Homo sapiens; test: Selectivity for human recombinant glucagon receptor over human GLP1R
# [5] = Clearance in fasted Sprague-Dawley rat at 1.66 mg/kg, iv and 3 mg/kg, po; type: ADME, organism-based; details: in vivo; summary of the method: as §1
# [6] = Tmax in fasted Sprague-Dawley rat at 1.6mg/kg, iv and 3 mg/kg, po; type: ADME, organism-based; set-up: dose 3 mg/kg, route oral; details: in vivo
# Summary of the method: (§2)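 Plasma concentration–time profiles were recorded after separate intravenous and peroral dosing at the per-compound doses listed. T_max is reported in min alongside C_max (ng/mL), intravenous half-life and clearance ((mL/min)/kg).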
# Homo sapiens [7] = species on record: Homo sapiens; test: Selectivity ratio of IC50 for human recombinant glucagon receptor to IC50 for human recombinant GIPR
# Summary of the method: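 Competition binding of compounds to recombinant human glucagon and GIP receptors on BHK cell membranes, run in parallel as a scintillation proximity assay and, for selected compounds, as a membrane filtration assay.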
# [8] = biological target: T2, Gastric inhibitory polypeptide receptor (Homo sapiens, UniProt P48546); test: Displacement of [125I]porcine GIP from human recombinant GIPR receptor expressed in BHK cells by scintillation proximity assay; type: cell-based
# T2 sequence (P48546 whole entry): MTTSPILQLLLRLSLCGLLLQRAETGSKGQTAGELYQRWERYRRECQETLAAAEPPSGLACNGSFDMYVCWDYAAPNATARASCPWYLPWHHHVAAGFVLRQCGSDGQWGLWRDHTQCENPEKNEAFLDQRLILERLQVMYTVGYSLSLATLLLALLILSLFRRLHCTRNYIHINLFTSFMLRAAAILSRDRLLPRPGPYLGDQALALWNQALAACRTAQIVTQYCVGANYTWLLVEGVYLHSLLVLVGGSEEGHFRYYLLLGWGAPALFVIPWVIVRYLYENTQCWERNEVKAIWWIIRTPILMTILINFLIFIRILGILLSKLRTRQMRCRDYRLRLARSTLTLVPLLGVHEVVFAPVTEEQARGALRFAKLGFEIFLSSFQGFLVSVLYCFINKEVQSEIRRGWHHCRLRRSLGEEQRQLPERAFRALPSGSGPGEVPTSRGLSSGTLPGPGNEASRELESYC
# [9] = Oral bioavailability in fasted Sprague-Dawley rat at 3 mg/kg by HTLC-MS/MS analysis; type: ADME, organism-based; details: in vivo
# Summary of the method: (§3)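 Separate intravenous and peroral dosing arms per compound, with plasma concentration followed against time. Oral bioavailability (F_po) is reported per compound together with the intravenous half-life and clearance. The dose used for each arm is listed per compound.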
# [10] = Cmax in fasted Sprague-Dawley rat at 1.66 mg/kg, iv and 3.34 mg/kg, po by HTLC-MS/MS analysis; type: ADME, organism-based; details: in vivo; summary of the method: as §1
# [11] = Clearance in fasted Sprague-Dawley rat at 1.66 mg/kg, iv and 3.34 mg/kg, po by HTLC-MS/MS analysis; type: ADME, organism-based; details: in vivo; summary of the method: as §1
# [12] = Oral bioavailability in fasted Sprague-Dawley rat at 3.34 mg/kg by HTLC-MS/MS analysis; type: ADME, organism-based; details: in vivo; summary of the method: as §3
# Hepatocyte [13] = test: Inhibition of glucagon-stimulated glucose production in rat primary hepatocytes; type: functional, cell-based
# Glucagon receptor [14] = biological target: T1, Glucagon receptor; test: Binding affinity to human recombinant glucagon receptor expressed in BHK cells by membrane filter assay; type: cell-based
# [15] = Binding affinity to glucagon receptor in monkey liver membrane by membrane filter assay; type: cell membranes, Macaca mulatta
# Hepatocyte [16] = test: Inhibition of glucagon-stimulated glucose production in human primary hepatocytes preincubated for 10 mins before glucagon addition by NADH-linked hexokinase assay; type: functional, cell-based
# Summary of the method: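 Cultured primary human hepatocytes were preincubated with compound for 10 min, then glycogenolysis was induced with 5 nM glucagon for 60 min. Glucose in the medium was measured against basal glycogenolysis. Albumin was present in the assay medium. IC50 was calculated from four experiments, mean ± SEM.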
# [17] = Tmax in fasted Sprague-Dawley rat at 1.66 mg/kg, iv and 3.34 mg/kg, po by HTLC-MS/MS analysis; type: ADME, organism-based; details: in vivo; summary of the method: as §2
# Glucagon receptor [18] = biological target: Glucagon receptor (Rattus norvegicus, UniProt P30082); test: Binding affinity to glucagon receptor in rat liver membrane by membrane filter assay; type: cell membranes
# [19] = biological target: T2, Gastric inhibitory polypeptide receptor; test: Binding affinity to human recombinant GIPR expressed in BHK cells by membrane filter assay; type: cell-based
# Glucagon receptor [20] = biological target: Glucagon receptor (Mus musculus, UniProt Q61606); test: Binding affinity to glucagon receptor in mouse liver membrane by membrane filter assay; type: cell membranes
# [21] = Tmax in fasted Sprague-Dawley rat at 1.9 mg/kg, iv and 3.7 mg/kg, po by HTLC-MS/MS analysis; type: ADME, organism-based; details: in vivo; summary of the method: as §2
# [22] = Half life in fasted Sprague-Dawley rat plasma at 1.9 mg/kg, iv by HTLC-MS/MS analysis; type: ADME, organism-based; set-up: dose 1.9 mg/kg, route intravenous; summary of the method: as §1
# [23] = Oral bioavailability in fasted Sprague-Dawley rat at 3.7 mg/kg by HTLC-MS/MS analysis; type: ADME, organism-based; details: in vivo; summary of the method: as §3
# [24] = Clearance in fasted Sprague-Dawley rat at 1.9 mg/kg, iv and 3.7 mg/kg, po by HTLC-MS/MS analysis; type: ADME, organism-based; details: in vivo; summary of the method: as §1
# [25] = Cmax in fasted Sprague-Dawley rat at 1.9 mg/kg, iv and 3.7 mg/kg, po by HTLC-MS/MS analysis; type: ADME, organism-based; details: in vivo; summary of the method: as §1
# [26] = Tmax in fasted Sprague-Dawley rat at 1.6 mg/kg, iv and 3.15 mg/kg, po by HTLC-MS/MS analysis; type: ADME, organism-based; details: in vivo; summary of the method: as §2
# [27] = Half life in fasted Sprague-Dawley rat plasma at 1.6 mg/kg, iv by HTLC-MS/MS analysis; type: ADME, organism-based; set-up: dose 1.6 mg/kg, route intravenous; summary of the method: as §1
# [28] = Oral bioavailability in fasted Sprague-Dawley rat at 3.15 mg/kg by HTLC-MS/MS analysis; type: ADME, organism-based; details: in vivo; summary of the method: as §3
# [29] = Clearance in fasted Sprague-Dawley rat at 1.6 mg/kg, iv and 3.15 mg/kg, po by HTLC-MS/MS analysis; type: ADME, organism-based; details: in vivo; summary of the method: as §1
# [30] = Cmax in fasted Sprague-Dawley rat at 1.6 mg/kg, iv and 3.15 mg/kg, po by HTLC-MS/MS analysis; type: ADME, organism-based; details: in vivo; summary of the method: as §1
# T1 sequence (P47871 whole entry): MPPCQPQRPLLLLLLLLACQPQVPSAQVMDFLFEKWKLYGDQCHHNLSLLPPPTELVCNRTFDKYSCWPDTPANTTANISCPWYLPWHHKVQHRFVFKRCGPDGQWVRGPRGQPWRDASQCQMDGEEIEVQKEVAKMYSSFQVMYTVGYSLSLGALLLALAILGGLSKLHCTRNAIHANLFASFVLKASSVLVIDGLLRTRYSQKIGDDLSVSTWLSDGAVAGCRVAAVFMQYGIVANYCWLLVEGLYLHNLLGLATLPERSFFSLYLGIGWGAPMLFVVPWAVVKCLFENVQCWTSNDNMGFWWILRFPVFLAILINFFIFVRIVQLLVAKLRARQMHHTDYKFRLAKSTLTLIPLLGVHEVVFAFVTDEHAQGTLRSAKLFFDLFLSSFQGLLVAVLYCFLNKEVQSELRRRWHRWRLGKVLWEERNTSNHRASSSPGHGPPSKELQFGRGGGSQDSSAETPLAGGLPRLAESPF
# Glucagon receptor (Mus musculus, UniProt Q61606), sequence (Q61606 whole entry): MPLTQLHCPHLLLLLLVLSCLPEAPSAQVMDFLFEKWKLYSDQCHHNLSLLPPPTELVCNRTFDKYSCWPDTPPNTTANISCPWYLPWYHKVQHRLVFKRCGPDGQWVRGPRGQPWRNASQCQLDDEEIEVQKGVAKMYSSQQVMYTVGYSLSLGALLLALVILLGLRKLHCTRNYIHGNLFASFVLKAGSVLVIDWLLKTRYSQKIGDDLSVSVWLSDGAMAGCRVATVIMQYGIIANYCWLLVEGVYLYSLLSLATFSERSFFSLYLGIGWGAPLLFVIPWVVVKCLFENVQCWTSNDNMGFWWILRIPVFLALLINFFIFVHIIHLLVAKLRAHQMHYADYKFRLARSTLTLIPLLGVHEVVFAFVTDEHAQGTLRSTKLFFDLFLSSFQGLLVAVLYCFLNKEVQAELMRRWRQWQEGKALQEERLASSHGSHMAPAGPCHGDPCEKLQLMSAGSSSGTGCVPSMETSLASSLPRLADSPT
# Glucagon receptor (Rattus norvegicus, UniProt P30082), sequence (P30082 whole entry): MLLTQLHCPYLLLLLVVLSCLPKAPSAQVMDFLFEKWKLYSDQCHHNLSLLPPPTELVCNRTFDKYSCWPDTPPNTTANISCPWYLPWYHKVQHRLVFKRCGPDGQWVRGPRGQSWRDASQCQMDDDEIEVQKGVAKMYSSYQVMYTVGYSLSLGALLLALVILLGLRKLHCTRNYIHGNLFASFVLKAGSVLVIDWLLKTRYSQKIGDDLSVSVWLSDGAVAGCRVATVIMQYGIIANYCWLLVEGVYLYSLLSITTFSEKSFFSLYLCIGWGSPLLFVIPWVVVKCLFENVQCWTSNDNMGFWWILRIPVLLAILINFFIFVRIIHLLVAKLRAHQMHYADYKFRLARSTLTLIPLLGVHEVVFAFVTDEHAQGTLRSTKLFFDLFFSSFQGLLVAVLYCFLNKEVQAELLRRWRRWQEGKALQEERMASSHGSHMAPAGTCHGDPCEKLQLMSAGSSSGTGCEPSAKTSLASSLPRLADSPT
SMILES,half-life [2] [min],IC50 (Glucagon receptor [3]) [nM],fold change (FC) (Homo sapiens [4]),fold change (FC) (Homo sapiens [7]),IC50 [8] [nM],IC50 (Glucagon receptor [14]) [nM],IC50 [19] [nM],other results
O=C(NC[C@@H](O)C(=O)O)c1ccc(CN(c2ccc3c(c2)CCC3)c2nc(-c3ccc(OC(F)(F)F)cc3)cs2)cc1,,225,> 50,5,> 1000,,,
O=C(O)CCNC(=O)c1ccc(CN(c2ccc3c(c2)CCC3)c2nc(-c3ccc(OC(F)(F)F)cc3)cs2)cc1,61,85,> 50,5,950,96,770,Cmax [10]: 704 ng/mL; clearance [11]: 15 mL/min/kg; bioavailability [12]: 87%; inhibition (Hepatocyte [13]): inactive; IC50 [15]: 94 nM; IC50 (Hepatocyte [16]): 8.6 µM; Tmax [17]: 4 h; IC50 (Glucagon receptor [18]): 4.4 µM; IC50 (Glucagon receptor [20]): 680 nM
O=C(O)CCNC(=O)c1ccc(CN(c2ccc(C3=CCCCC3)cc2)c2nc(-c3ccc(OC(F)(F)F)cc3)cs2)cc1,,36,> 50,5,207,,,Tmax [21]: 1.5 h; half-life [22]: 43 min; bioavailability [23]: 3%; clearance [24]: 34 mL/min/kg; Cmax [25]: 47 ng/mL
O=C(NC[C@@H](O)C(=O)O)c1ccc(CN(c2ccc3c(c2)CCC3)c2nc(-c3ccc(C(F)(F)F)cc3)cs2)cc1,,261,> 50,5,> 1000,,,
CC(C)(C)c1ccc(-c2csc(N(Cc3ccc(C(=O)NCCC(=O)O)cc3)c3ccc(C4=CCCCC4)cc3)n2)cc1,,118,> 50,5,721,,,Tmax [26]: 1.5 h; half-life [27]: 30 min; bioavailability [28]: 2%; clearance [29]: 39 mL/min/kg; Cmax [30]: 13 ng/mL

# Continued by falling IC50 (Glucagon receptor [3]), values first:
half-life [2] [min],IC50 (Glucagon receptor [3]) [nM],fold change (FC) (Homo sapiens [4]),fold change (FC) (Homo sapiens [7]),IC50 [8] [nM],IC50 (Glucagon receptor [14]) [nM],IC50 [19] [nM],SMILES,other results
,315,> 50,5,729,,,CC(C)(C)c1ccc(-c2csc(N(Cc3ccc(C(=O)NCCC(=O)O)cc3)c3ccc(C(C)(C)C)cc3)n2)cc1,
,93,> 50,5,555,34,320,O=C(O)CCNC(=O)c1ccc(N(Cc2ccc3c(c2)Cc2ccccc2-3)c2nc(-c3ccc(Cl)cc3)cs2)cc1,
131,86,> 50,5,1100,64,510,O=C(O)CCNC(=O)c1ccc(CN(c2ccc3c(c2)CCC3)c2nc(-c3ccc(C(F)(F)F)cc3)cs2)cc1,Cmax [10]: 920 ng/mL; clearance [11]: 13 mL/min/kg; bioavailability [12]: 89%; inhibition (Hepatocyte [13]): inactive; IC50 [15]: 81 nM; IC50 (Hepatocyte [16]): < 20 µM; Tmax [17]: 1 h; IC50 (Glucagon receptor [18]): 5.4 µM; IC50 (Glucagon receptor [20]): 830 nM
40,78,> 50,5,645,,,O=C(O)CCNC(=O)c1ccc(N(Cc2ccc3c(c2)Cc2ccccc2-3)c2nc(-c3ccc(C(F)(F)F)cc3)cs2)cc1,Cmax [1]: 93 ng/mL; clearance [5]: 31 mL/min/kg; Tmax [6]: 1.5 h; bioavailability [9]: 13%
